“And” between values parts separate entries of the source, which are not always exact repeats. Identical values can stand only once. The source made the active and inactive calls.
Legend:
Histone deacetylase 8 = Histone deacetylase 8 (Homo sapiens, UniProt Q9BY41); assay: Inhibition of recombinant full length C-terminal His-tagged human HDAC8 expressed in baculovirus expression system using fluorogenic substrate by fluorescence assay
How it was run: (§1)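 Outsourced HDAC isozyme panel run under proprietary protocols. Each compound was tested at 10 μM and 5 μM, using Class 2a HDAC substrate at 2 μM, with fluorescence read-out. […] IC50 range was bracketed from % inhibition at the two concentrations.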

Histone deacetylase 9 = Histone deacetylase 9 (Homo sapiens, UniProt Q9UKV0); assay: Inhibition of recombinant C-terminal His-tagged human HDAC9 (604 to 1066 residues) expressed in baculovirus expression system using fluorogenic substrate by fluorescence assay; how it was run: as §1
MDA-MB-231 = assay: Antiproliferative activity against human MDA-MB-231 cells assessed as reduction in cell viability after 72 hrs by MTS-PMS assay; type: functional; settings: MDA-MB-231, 72 h
How it was run: (§2)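 MTS-PMS viability test. Cells were seeded at 3,000/well and left 24 h at 37 °C, 5% CO2, then exposed to compound for 72 h. Screening was at 50 μM for HCT116 and MCF-7 and […], with final DMSO ≤1%. MTS:PMS was mixed 20:1, added for 3 h, and absorbance read at 490 nm. At least two independent runs were done, each in triplicate.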

[1] = target: Histone deacetylase 3/Nuclear receptor corepressor 2 (HDAC3/NCoR2) (Homo sapiens, UniProt O15379); assay: Inhibition of recombinant full length C-terminal His-tagged human HDAC3/GST-tagged human Ncor2 (395 to 489 residues) expressed in baculovirus expression system using fluorogenic substrate by fluorescence assay
Histone deacetylase 3/Nuclear receptor corepressor 2 (HDAC3/NCoR2), sequence (O15379 whole entry, the tested form may be a part): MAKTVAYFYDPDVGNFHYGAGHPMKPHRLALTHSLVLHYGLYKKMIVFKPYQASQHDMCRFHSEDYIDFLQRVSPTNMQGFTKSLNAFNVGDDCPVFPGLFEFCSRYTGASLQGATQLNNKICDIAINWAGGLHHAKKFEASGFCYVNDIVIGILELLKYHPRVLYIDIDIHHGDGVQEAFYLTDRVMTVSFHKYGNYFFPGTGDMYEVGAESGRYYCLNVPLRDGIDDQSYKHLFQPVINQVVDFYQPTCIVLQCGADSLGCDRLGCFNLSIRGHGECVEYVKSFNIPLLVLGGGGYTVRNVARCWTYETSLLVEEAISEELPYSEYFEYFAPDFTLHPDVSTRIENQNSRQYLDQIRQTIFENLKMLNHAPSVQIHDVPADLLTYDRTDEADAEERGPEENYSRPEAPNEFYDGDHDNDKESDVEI
Histone deacetylase 3/Nuclear receptor corepressor 2 (HDAC3/NCoR2), sequence (Q9Y618 whole entry, further chain, the tested form may be a part): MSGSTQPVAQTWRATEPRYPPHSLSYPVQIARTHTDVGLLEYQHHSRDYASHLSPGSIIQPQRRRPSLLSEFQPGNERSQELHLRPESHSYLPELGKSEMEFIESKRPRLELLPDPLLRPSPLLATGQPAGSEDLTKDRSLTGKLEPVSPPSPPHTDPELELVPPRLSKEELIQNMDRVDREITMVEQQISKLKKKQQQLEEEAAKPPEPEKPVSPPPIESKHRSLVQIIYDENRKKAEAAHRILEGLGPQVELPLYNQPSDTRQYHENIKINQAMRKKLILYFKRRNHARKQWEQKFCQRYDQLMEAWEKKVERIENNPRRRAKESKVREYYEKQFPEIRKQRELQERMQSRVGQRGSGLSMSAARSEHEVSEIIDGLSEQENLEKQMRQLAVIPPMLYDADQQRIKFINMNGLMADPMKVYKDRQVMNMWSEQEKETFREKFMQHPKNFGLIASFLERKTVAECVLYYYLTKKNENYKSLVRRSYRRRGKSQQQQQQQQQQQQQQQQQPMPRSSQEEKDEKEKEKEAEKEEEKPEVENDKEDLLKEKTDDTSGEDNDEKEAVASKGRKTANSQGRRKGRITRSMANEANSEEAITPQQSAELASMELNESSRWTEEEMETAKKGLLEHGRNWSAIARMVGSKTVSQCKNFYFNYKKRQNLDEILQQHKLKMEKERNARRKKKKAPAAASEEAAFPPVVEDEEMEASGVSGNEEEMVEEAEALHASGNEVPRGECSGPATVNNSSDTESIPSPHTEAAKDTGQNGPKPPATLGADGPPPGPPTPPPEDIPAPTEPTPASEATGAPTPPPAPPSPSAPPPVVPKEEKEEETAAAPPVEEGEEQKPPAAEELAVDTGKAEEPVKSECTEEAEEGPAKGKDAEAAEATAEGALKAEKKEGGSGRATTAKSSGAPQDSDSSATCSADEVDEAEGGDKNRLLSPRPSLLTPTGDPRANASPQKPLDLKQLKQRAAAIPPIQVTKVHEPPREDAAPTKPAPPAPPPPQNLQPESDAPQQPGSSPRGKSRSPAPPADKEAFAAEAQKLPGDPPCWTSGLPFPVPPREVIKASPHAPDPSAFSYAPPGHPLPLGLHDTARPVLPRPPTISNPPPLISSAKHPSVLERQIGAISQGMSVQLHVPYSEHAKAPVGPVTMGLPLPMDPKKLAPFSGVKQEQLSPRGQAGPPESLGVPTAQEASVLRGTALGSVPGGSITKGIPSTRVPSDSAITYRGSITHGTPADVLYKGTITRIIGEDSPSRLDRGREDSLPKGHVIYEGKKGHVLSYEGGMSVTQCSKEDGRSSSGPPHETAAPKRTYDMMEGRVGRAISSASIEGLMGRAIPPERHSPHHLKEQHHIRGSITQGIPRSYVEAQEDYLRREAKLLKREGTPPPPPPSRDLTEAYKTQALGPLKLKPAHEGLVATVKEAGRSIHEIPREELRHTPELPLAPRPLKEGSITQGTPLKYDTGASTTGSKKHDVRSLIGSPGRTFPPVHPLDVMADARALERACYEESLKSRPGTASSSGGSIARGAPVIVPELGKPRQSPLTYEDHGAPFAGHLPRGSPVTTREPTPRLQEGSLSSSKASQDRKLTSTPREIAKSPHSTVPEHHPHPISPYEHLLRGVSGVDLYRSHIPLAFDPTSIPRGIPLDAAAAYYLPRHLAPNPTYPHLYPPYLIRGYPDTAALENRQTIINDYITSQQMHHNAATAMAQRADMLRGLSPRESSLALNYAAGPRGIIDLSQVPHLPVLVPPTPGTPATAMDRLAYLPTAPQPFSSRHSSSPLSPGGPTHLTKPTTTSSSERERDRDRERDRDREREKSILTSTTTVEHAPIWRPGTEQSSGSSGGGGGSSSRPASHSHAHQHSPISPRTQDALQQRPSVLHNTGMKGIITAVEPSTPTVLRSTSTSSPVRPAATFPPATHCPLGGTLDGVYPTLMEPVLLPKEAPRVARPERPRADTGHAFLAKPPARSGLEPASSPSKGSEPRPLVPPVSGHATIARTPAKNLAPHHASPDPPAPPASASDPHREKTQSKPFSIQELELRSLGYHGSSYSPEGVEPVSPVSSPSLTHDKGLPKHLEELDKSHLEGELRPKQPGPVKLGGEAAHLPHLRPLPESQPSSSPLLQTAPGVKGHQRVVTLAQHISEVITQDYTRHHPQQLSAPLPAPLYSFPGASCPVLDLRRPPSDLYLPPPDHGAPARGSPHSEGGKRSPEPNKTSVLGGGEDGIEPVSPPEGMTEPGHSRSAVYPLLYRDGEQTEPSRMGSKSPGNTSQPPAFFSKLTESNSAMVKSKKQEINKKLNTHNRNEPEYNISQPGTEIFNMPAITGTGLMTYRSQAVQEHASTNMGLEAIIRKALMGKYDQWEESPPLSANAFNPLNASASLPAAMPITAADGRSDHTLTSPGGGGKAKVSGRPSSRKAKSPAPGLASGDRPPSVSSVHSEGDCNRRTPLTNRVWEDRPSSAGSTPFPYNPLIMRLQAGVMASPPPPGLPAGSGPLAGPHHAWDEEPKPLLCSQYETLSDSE
How it was run: (§3)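 Outsourced HDAC isozyme panel run under proprietary protocols. Each compound was tested at 10 μM and 5 μM, using HDAC substrate 3 at 10 μM, with fluorescence read-out. […] IC50 range was bracketed from % inhibition at the two concentrations.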

Histone deacetylase 5 = Histone deacetylase 5 (Homo sapiens, UniProt Q9UQL6); assay: Inhibition of recombinant C-terminal His-tagged human HDAC5 catalytic domain (656 to 1122 residues) expressed in baculovirus expression system using fluorogenic substrate by fluorescence assay; how it was run: as §1
Histone deacetylase 1 = Histone deacetylase 1 (Homo sapiens, UniProt Q13547); assay: Inhibition of recombinant full length C-terminal FLAG-tagged/C-terminal His-tagged human HDAC1 using fluorogenic substrate by fluorescence assay; how it was run: as §3
[2] = target: Polyamine deacetylase HDAC10 (Homo sapiens, UniProt Q969S8); assay: Inhibition of recombinant N-terminal FLAG-tagged human HDAC10 (2 to 631 residues) expressed in baculovirus expression system using fluorogenic substrate by fluorescence assay; how it was run: as §3
Histone deacetylase 2 [3] = target: T1, Histone deacetylase 2 (Homo sapiens, UniProt Q92769); assay: Inhibition of recombinant full length C-terminal His-tagged human HDAC2 expressed in baculovirus expression system using fluorogenic substrate by fluorescence assay
T1 sequence (Q92769 whole entry): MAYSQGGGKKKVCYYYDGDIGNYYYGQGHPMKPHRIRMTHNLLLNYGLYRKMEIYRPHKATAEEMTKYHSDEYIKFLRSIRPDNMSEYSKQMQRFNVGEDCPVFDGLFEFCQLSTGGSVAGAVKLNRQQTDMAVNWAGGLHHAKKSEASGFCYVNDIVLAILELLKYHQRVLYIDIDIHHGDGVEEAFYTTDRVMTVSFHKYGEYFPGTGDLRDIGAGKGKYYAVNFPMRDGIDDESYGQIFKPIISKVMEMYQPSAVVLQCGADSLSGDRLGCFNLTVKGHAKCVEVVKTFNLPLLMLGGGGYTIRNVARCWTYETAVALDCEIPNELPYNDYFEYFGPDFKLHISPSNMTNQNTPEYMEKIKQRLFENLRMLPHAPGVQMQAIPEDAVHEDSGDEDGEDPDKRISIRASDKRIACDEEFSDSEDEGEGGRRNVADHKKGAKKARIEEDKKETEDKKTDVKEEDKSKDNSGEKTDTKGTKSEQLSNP

[4] = Antiproliferative activity against human PBMC assessed as reduction in cell viability after 70 hrs by Quanti-blue assay; type: cell-based
How it was run: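 QB fluorescence viability assay; hPBMCs purified by density centrifugation from purchased human blood, stored frozen, resuspended in RPMI-1640 with 10% heat-inactivated FBS, HEPES, pyruvate, non-essential amino acids and BME; seeded at 10^6 cells/mL. Compounds at 50 μM, 70 h plus 2 h with detection reagent; λex 530/λem 590 nm. Three independent repeats.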

Histone deacetylase 11 = Histone deacetylase 11 (Homo sapiens, UniProt Q96DB2); assay: Inhibition of full length recombinant human HDAC11 expressed in baculovirus expression system using fluorogenic substrate by fluorescence assay; how it was run: as §1
Histone deacetylase 11, sequence (Q96DB2 whole entry): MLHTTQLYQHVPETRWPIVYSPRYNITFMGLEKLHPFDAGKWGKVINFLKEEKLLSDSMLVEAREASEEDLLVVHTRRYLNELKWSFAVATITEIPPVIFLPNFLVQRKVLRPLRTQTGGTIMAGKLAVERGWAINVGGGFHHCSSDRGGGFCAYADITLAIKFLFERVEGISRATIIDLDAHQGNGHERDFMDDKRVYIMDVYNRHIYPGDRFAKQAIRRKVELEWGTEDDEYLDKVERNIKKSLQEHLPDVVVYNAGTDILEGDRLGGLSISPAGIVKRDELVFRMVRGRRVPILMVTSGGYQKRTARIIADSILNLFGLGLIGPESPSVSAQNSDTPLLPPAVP

Histone deacetylase 2 [5] = target: T1, Histone deacetylase 2; assay: Inhibition of full length recombinant human HDAC2 expressed in baculovirus expression system using fluorogenic peptide RHKK(Ac) as substrate by fluorescence assay
[6] = target: Protein deacetylase HDAC6 (Homo sapiens, UniProt Q9UBN7); assay: Inhibition of recombinant full length N-terminal GST-tagged human HDAC6 expressed in baculovirus expression system using fluorogenic substrate by fluorescence assay; how it was run: as §3
MOLT-4 = assay: Antiproliferative activity against human MOLT4 cells assessed as reduction in cell viability after 70 hrs by Quanti-blue assay; type: functional
How it was run: (§4)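 Quanti-Blue viability kit. HuT-78 and Molt-4 cells were grown in RPMI-1640 and seeded at 10^5 cells/mL. Compounds were screened at 50 μM for 70 h, with detection reagent present for the final 2 h. Fluorescence was read at ex 530/em 590 nm. IC50 from dose-response came from linear regression. Three independent runs.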

HCT-116 = assay: Antiproliferative activity against human HCT116 cells assessed as reduction in cell viability after 72 hrs by MTS-PMS assay; type: functional; how it was run: as §2
MCF7 = assay: Antiproliferative activity against human MCF7 cells assessed as reduction in cell viability after 72 hrs by MTS-PMS assay; settings: MCF7, 72 h
Histone deacetylase 4 = Histone deacetylase 4 (Homo sapiens, UniProt P56524); assay: Inhibition of recombinant C-terminal His-tagged/N-terminal GST-tagged human HDAC4 (627 to 1084 residues) expressed in baculovirus expression system using fluorogenic substrate by fluorescence assay; how it was run: as §1
Histone deacetylase 4, sequence (P56524 whole entry, the tested form may be a part): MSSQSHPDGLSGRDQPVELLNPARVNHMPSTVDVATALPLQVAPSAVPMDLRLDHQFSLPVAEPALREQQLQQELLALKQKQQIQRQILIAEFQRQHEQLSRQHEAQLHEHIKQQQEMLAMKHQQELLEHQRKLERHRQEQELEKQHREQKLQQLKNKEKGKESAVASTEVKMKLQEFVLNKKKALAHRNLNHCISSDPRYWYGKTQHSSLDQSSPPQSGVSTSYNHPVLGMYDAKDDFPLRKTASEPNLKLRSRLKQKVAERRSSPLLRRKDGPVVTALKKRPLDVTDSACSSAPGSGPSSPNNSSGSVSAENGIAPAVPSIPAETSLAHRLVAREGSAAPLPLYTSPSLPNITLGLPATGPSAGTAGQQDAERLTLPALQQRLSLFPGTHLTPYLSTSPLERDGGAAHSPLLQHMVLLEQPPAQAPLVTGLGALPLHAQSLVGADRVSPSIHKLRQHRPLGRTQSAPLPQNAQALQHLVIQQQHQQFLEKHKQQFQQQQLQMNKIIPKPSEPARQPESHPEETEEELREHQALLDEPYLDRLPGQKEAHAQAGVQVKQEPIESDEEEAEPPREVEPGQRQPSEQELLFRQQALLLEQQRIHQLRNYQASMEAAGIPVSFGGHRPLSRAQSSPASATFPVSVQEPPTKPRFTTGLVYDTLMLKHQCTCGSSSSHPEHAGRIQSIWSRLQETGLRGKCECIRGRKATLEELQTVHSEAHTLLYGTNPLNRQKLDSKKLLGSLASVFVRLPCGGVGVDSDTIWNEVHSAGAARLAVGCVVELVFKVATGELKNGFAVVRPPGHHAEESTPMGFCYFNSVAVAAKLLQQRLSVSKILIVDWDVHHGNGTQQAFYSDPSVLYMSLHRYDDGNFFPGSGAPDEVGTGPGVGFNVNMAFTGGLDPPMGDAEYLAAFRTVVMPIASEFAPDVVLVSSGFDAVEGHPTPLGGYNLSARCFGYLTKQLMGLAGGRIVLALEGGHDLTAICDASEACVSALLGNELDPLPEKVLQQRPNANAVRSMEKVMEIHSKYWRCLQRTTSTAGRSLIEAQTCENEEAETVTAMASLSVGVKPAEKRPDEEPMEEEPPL

HuT78 = assay: Antiproliferative activity against human HUT78 cells assessed as reduction in cell viability after 70 hrs by Quanti-blue assay; type: functional; how it was run: as §4
[7] = Immunomodulatory activity in human TALL-104 cells assessed as effect on degranulation by measuring augmentation of CD3-stimulated anti-LAMP fluorescence at 100 uM preincubated for 30 mins followed by anti-LAMP addition and incubated for 50 mins in the dark by flow cytometric analysis relative to control; type: functional
Histone deacetylase 7 = Histone deacetylase 7 (Homo sapiens, UniProt Q8WUI4); assay: Inhibition of recombinant N-terminal GST-tagged human HDAC7 (518 to end residues) expressed in baculovirus expression system using fluorogenic substrate by fluorescence assay; how it was run: as §1
[8] = target: T2, DNMT3B-DNMT3L complex (Homo sapiens) (UniProt Q9UBC3+Q9UJW3); assay: Inhibition of DNMT3B/3L (unknown origin) at 5 uM; type: protein-complex assay
[9] = target: NAD-dependent protein deacetylase sirtuin-3, mitochondrial (Homo sapiens) (UniProt Q9NTG7); assay: Inhibition of SIRT3 (unknown origin) at 10 uM
[10] = target: NAD-dependent protein deacetylase sirtuin-3, mitochondrial (Homo sapiens) (UniProt Q9NTG7); assay: Inhibition of SIRT3 (unknown origin) at 5 uM
[11] = target: NAD-dependent protein deacetylase sirtuin-1 (Homo sapiens) (UniProt Q96EB6); assay: Inhibition of SIRT1 (unknown origin) at 10 uM
[12] = target: T3, DNMT3A2/3L complex (Homo sapiens) (UniProt Q9Y6K1+Q9UJW3); assay: Inhibition of DNMT3A/3L (unknown origin) at 5 uM; type: protein-complex assay
[13] = target: DNA (cytosine-5)-methyltransferase 1 (Homo sapiens) (UniProt P26358); assay: Inhibition of DNMT1 (unknown origin) at 10 uM
[14] = target: NAD-dependent protein deacetylase sirtuin-2 (Homo sapiens) (UniProt Q8IXJ6); assay: Inhibition of SIRT2 (unknown origin) at 5 uM
[15] = target: DNA (cytosine-5)-methyltransferase 1 (Homo sapiens) (UniProt P26358); assay: Inhibition of DNMT1 (unknown origin) at 5 uM
[16] = target: NAD-dependent protein deacylase sirtuin-5, mitochondrial (Homo sapiens) (UniProt Q9NXA8); assay: Inhibition of SIRT5 (unknown origin) at 5 to 10 uM
[17] = target: T2, DNMT3B-DNMT3L complex (Homo sapiens); assay: Inhibition of DNMT3B/3L (unknown origin) at 10 uM; type: protein-complex assay
[18] = target: NAD-dependent protein deacetylase sirtuin-2 (Homo sapiens) (UniProt Q8IXJ6); assay: Inhibition of SIRT2 (unknown origin) at 10 uM
[19] = target: T3, DNMT3A2/3L complex (Homo sapiens); assay: Inhibition of DNMT3A/3L (unknown origin) at 10 uM; type: protein-complex assay
[20] = target: NAD-dependent protein deacetylase sirtuin-1 (Homo sapiens) (UniProt Q96EB6); assay: Inhibition of SIRT1 (unknown origin) at 5 uM

O=C(CCCC(=O)NCCc1ccccc1)NO
> 50 µM: GI50 (MDA-MB-231) | GI50 at 70 h [4] | GI50 (MOLT-4; Homo sapiens, MOLT-4, 70 h) | GI50 (HCT-116; Homo sapiens, HCT-116, 72 h) | GI50 (MCF7) | GI50 (HuT78; Homo sapiens, HuT78, 70 h)
> 10 µM: IC50 (Histone deacetylase 5) | IC50 (Histone deacetylase 7)
5 to 10 µM: IC50 (Histone deacetylase 8) | IC50 (Histone deacetylase 9) | IC50 [1] | IC50 (Histone deacetylase 1) | IC50 [2] | IC50 (Histone deacetylase 2 [3]) | IC50 (Histone deacetylase 11) | IC50 (Histone deacetylase 4)
< 5 µM: IC50 [6]
113%: Activity [7]
> 1 µM: IC50 (Histone deacetylase 2 [5])

CCOC(=O)NCCCC(=O)NCCc1ccccc1
> 50 µM and 7.8 µM: GI50 (MOLT-4)
> 1 µM: IC50 (Histone deacetylase 2 [5])
5 to 10 µM: IC50 (Histone deacetylase 8) | IC50 (Histone deacetylase 9) | IC50 [1] | IC50 (Histone deacetylase 5) | IC50 (Histone deacetylase 1) | IC50 [2] | IC50 (Histone deacetylase 2 [3]) | IC50 (Histone deacetylase 11) | IC50 [6] | IC50 (Histone deacetylase 4) | IC50 (Histone deacetylase 7)
77%: Activity [7]
inactive: inhibition [8] | inhibition [9] | inhibition [10] | inhibition [11] | inhibition [12] | inhibition [13] | inhibition [14] | inhibition [15] | inhibition [16] | inhibition [17] | inhibition [18] | inhibition [19] | inhibition [20]
> 50 µM: GI50 (MDA-MB-231) | GI50 at 70 h [4] | GI50 (MCF7) | GI50 (HuT78; Homo sapiens, HuT78, 70 h)
> 50 µM and 17.2 µM: GI50 (HCT-116)
36 µM: GI50 (HuT78)

CCOC(=O)NCCCC(=O)Nc1ccc(O[Si](C)(C)C(C)(C)C)cc1
13.8 µM: GI50 (MCF7)
> 50 µM: GI50 (MDA-MB-231) | GI50 at 70 h [4] | GI50 (MOLT-4; Homo sapiens, MOLT-4, 70 h) | GI50 (HCT-116; Homo sapiens, HCT-116, 72 h) | GI50 (HuT78; Homo sapiens, HuT78, 70 h)
171%: Activity [7]
> 1 µM: IC50 (Histone deacetylase 2 [5])

CCOC(=O)NCCCCC(=O)NCCc1ccccc1
> 50 µM: GI50 (MDA-MB-231) | GI50 at 70 h [4] | GI50 (MOLT-4; Homo sapiens, MOLT-4, 70 h) | GI50 (HCT-116; Homo sapiens, HCT-116, 72 h) | GI50 (MCF7) | GI50 (HuT78; Homo sapiens, HuT78, 70 h)
83%: Activity [7]
> 1 µM: IC50 (Histone deacetylase 2 [5])

CCCOC(=O)NCCCC(=O)NCCc1ccccc1
94%: Activity [7]
> 50 µM: GI50 (MDA-MB-231) | GI50 at 70 h [4] | GI50 (MOLT-4; Homo sapiens, MOLT-4, 70 h) | GI50 (HCT-116; Homo sapiens, HCT-116, 72 h) | GI50 (MCF7) | GI50 (HuT78; Homo sapiens, HuT78, 70 h)
> 1 µM: IC50 (Histone deacetylase 2 [5])

O=C(CCCNC(=O)c1ccccc1)NCCc1ccccc1
> 50 µM: GI50 (MDA-MB-231) | GI50 at 70 h [4] | GI50 (MOLT-4; Homo sapiens, MOLT-4, 70 h) | GI50 (HCT-116; Homo sapiens, HCT-116, 72 h) | GI50 (MCF7) | GI50 (HuT78; Homo sapiens, HuT78, 70 h)
> 1 µM: IC50 (Histone deacetylase 2 [5])
85%: Activity [7]

CCOC(=O)NCCc1ccccc1
90%: Activity [7]
> 1 µM: IC50 (Histone deacetylase 2 [5])
> 50 µM: GI50 (MDA-MB-231) | GI50 at 70 h [4] | GI50 (MOLT-4; Homo sapiens, MOLT-4, 70 h) | GI50 (HCT-116; Homo sapiens, HCT-116, 72 h) | GI50 (MCF7) | GI50 (HuT78; Homo sapiens, HuT78, 70 h)

O=C(CCCNC(=S)N1CCCC1=O)NCCc1ccccc1
> 1 µM: IC50 (Histone deacetylase 2 [5])
> 50 µM: GI50 (MDA-MB-231) | GI50 at 70 h [4] | GI50 (MOLT-4; Homo sapiens, MOLT-4, 70 h) | GI50 (HCT-116; Homo sapiens, HCT-116, 72 h) | GI50 (MCF7) | GI50 (HuT78; Homo sapiens, HuT78, 70 h)
94%: Activity [7]

CCOC(=O)NCCCC(=O)NCCc1ccc(Cl)cc1
85%: Activity [7]
> 1 µM: IC50 (Histone deacetylase 2 [5])
> 50 µM: GI50 (MDA-MB-231) | GI50 at 70 h [4] | GI50 (MOLT-4; Homo sapiens, MOLT-4, 70 h) | GI50 (HCT-116; Homo sapiens, HCT-116, 72 h) | GI50 (MCF7) | GI50 (HuT78; Homo sapiens, HuT78, 70 h)

Source: ChEMBL document CHEMBL4428107 (Bioorg Med Chem, 2016)
